Measured values from ChEMBL document CHEMBL4513216, “Probing the Open Global Health Chemical Diversity Library for Multistage-Active Starting Points for Next-Generation Antimalarials” (ACS Infect Dis, 2020).

Assay: Toxicity liver stage against HepG2, at 10uM
Format: cell-based
Parameters: test concentration 10 uM, cell line HepG2-A16-CD81EGFP
Settings: human, HepG2-A16-CD81EGFP cells; read-out: INHIBITION
Outline: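 Uninfected HepG2-A16-CD81EGFP cells, 3 × 10^3 per well, 1536-well, plated on prespotted compound at 10 μM final, parasite-free screening media added to match infected plates; puromycin 10 μM positive, DMSO 0.5% negative; run in parallel with 48 h PbLuc assay at 37 °C, 5% CO2; viability by CellTiter-Glo luminescence, normalized to controls.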

SMILES | cytotoxicity at 10 µM [%]
Cn1ccnc1CN1CCOC[C@H]1c1nc(C(C)(C)C)co1 | -4.13
CN(C)[C@@H]1CO[C@H](CNC(=O)CC(C)(C)C)[C@H]1O | -10.8
CC[C@H]1CN(C(=O)c2cccnc2)CC[C@H]1CC(=O)NCCOC | 5.26
c1cc(-c2noc([C@@H]3Cc4nc[nH]c4CN3)n2)ccn1 | -0.873
CC1CCN(c2ccc(NC(=O)CCn3cccn3)cc2)CC1 | -10.6
O=C(CCc1nc2ccccc2[nH]1)Nc1ccc2c(c1)OCC(=O)N2 | 17.9
O=C(Nc1nnn[nH]1)c1cc(-c2ccc(Br)s2)n[nH]1 | -2.71
Cc1nc(N2CCOCC2)nc(C)c1NS(=O)(=O)c1ccccc1 | -1.44
COc1ncc(NS(=O)(=O)c2ccc(F)c(F)c2)c(OC)n1 | -7.76
COc1ccc(C[C@H]2CN(C(=O)C3CC3)CC[C@H]2OC)cc1 | 2.67
O=C1CC2(CCCCN2C(=O)c2cccs2)CN1CC1CC1 (configuration not stated) | 2.67
CCN(C)C(=O)c1cc(-c2ccn(C(C)C)n2)n2ccccc12 | -4.35
CN(C)CCN1CCc2ncc(CN(C)Cc3ccco3)n2CC1 | -6.26
CCS(=O)(=O)N1Cc2ncn(CC3CC3)c2C(COC)C1 (configuration not stated) | 8.83
COCC1CN(C(=O)c2ccccn2)Cc2nccn2C1 (configuration not stated) | 8.62
Cc1cccc(COC2COC3(CCN(Cc4ccoc4)CC3)C2)n1 (configuration not stated) | -0.211
Cc1cccc(C(=O)N2CCn3cnc(COCC4CC4)c3C2)n1 | 6.85
CC(C)NC(=O)C(C)NC(=O)N1CCN(c2ccc(Cl)cc2)CC1 (configuration not stated) | -3.6
O=C(O)Cn1nc(C2CC2)c2c(-c3cccs3)ccnc21 | -11.6
CC(C)c1noc(C2CCN(C(=O)C3CCCO3)CC2)n1 (configuration not stated) | 8.35
COc1ccc(OC)c(C(C)NS(=O)(=O)c2cnn(C)c2)c1 (configuration not stated) | -3.35
Cc1ccc2c(c1)c(C)cc(=O)n2CCC#N | 5.81
O=C(c1cncs1)N1CCOCC(Cc2ccncn2)C1 (configuration not stated) | 1.13

SMILES | cytotoxicity at 10 µM [%]
COc1ccc(CC(=O)N2CCN(Cc3ccco3)C[C@@H]2C)cc1OC | 3.88
CC(=O)N1CCC1c1cc(NC2CCOCC2)nc(C)n1 (configuration not stated) | 1.79
Cc1cc(C)nc(Nc2cc(C)nc(C3CCN(C(C)C)C3)n2)n1 (configuration not stated) | 3.06
Cc1cc(N2CCCC2c2cnccn2)ncn1 (configuration not stated) | 2.44
Cc1ccc(CNC(=O)c2ccc(CNS(C)(=O)=O)o2)cc1F | 15.2
CC(C)(C)CNC(=O)c1ccc(C(=O)O)cn1 | -4.01
Cn1cc(CNc2nc3cc(Cl)ccc3n2C)cn1 | 16.8
CC1CCC(N2CCC(NS(=O)(=O)CCCF)CC2)CC1 (configuration not stated) | 1.2
O=C(C1CCCOC1)N1CCN(CC(F)(F)F)c2ccccc21 (configuration not stated) | 8.09
COCc1nnc(-c2cccc(C(=O)OC(C)C)c2)o1 | -21.8
CCOC(=O)N(C)CC(=O)NCCc1coc(-c2ccc(C)cc2)n1 | -13.9
COc1cccc(CNC2CCc3ccc(C)cc32)n1 (configuration not stated) | 4.37
O=C1CCN(C(=O)NCc2ccccc2Oc2ccccc2)CCN1 | 6.03
Cc1cc(C)nc(NC2CCC(=O)N(C)C2)n1 (configuration not stated) | -4.83
CC(NC(=O)NCC(F)(F)F)c1nncn1C (configuration not stated) | -1.63
CCOc1cc(Cl)ccc1CNC(=O)N1CCCC(CO)C1 (configuration not stated) | 9.54
Cc1cnn(CC2CCCCN2C(=O)CCCc2nc(C)no2)c1 (configuration not stated) | 1.46
COCc1noc(C2(c3ccc(F)cc3)CC2)n1 | -2.93
O=C1NCCCCC1NS(=O)(=O)N1CCCCC1 (configuration not stated) | 1.48
COCc1cccc(CNC(=O)CNc2ccccc2C(C)=O)c1 | 0.529
CCc1noc(CC)c1CC(=O)N1CCC(C(=O)NC(C)C)CC1 | -10.9
Cn1c(N)nnc1SCc1ccc(Cl)cc1Br | 1.48
Cc1cccc(CN2CCN(C(=O)c3cccnc3O)CC2)c1 | 1.73

SMILES | cytotoxicity at 10 µM [%]
CSCC(C)(O)CNc1ccccn1 (configuration not stated) | 8.26
CN(CCc1nc2ccccc2c(=O)[nH]1)CCC(F)(F)F | -2.27
CC1CCCN(C(=O)c2csc(S(N)(=O)=O)c2)CC1 (configuration not stated) | 1.52
Cc1noc(C)c1CN1CCn2c(COC(C)C)nnc2C1 | -113
Cc1oncc1C(=O)N1CC[C@H]2C[C@H](c3ccncn3)O[C@@H]2C1 | -67.4
CC(=O)N1CCC(n2nccc2-c2cnc(N(C)CCO)nc2)CC1 | 5.47
C[C@@H]1CN(C(=O)c2nc3sccn3c2-c2ncc[nH]2)C[C@H](C)O1 | 3.85
O=C1CCC(CCC(=O)N2CCC2c2cccs2)=NN1 (configuration not stated) | 6.13
CCC(C)N(Cc1sccc1C)C(=O)c1ccc2cccnc2n1 (configuration not stated) | 2.05
CCN(Cc1cc(F)c(OC)c(Cl)c1)Cc1nc(COC)no1 | 3.98
Cc1cc2occ(CC(=O)N3CCC(O)(CN(C)C)C3)c2cc1Cl (configuration not stated) | -6.55
CCCc1nnc(N2CCN(c3cccc(OC)c3)C(=O)C2)o1 | 9.52
Cc1cc(C(=O)N2CCc3c(ncnc3N3CCOCC3)C2)[nH]n1 | -5.92
N#Cc1c(N)nc2c(c1-c1c[nH]nc1C1CCCCC1)COCC2 | 6.75
COc1cc(N2CCC(c3nccn3Cc3ccccc3)CC2)ncn1 | 5.44
C=C(C)COc1ccccc1NC(=O)N1CCOCC(CO)C1 (configuration not stated) | -1.57
Cc1noc(C)c1CCCNC(=O)Nc1ccc2c(c1)CC(=O)N2 | -16
Cc1cc(N2CCCC(O)(CN(C)C)C2)c2cc3c(cc2n1)OCO3 (configuration not stated) | 0.935
Cc1nc(O)cc(C2CCN(C(=O)c3ccsc3)CC2)n1 | -4.97
Cc1cc2[nH]c(=O)oc2cc1S(=O)(=O)N1CCCC(N(C)C)CC1 (configuration not stated) | 0.74
Cc1cc2c(c(-c3c[nH]c(C)n3)c1)OC(CN)C2 (configuration not stated) | 4.24
COCCC1CCN([C@@H]2c3ccccc3C3(CCNCC3)[C@H]2O)CC1 | 1.35
CCOc1cccc(C2CC(=O)NCc3nc(N(C)C)sc32)c1 (configuration not stated) | -10.9

SMILES | cytotoxicity at 10 µM [%]
O=C(O)Cc1nc2nccc(-c3ccc(F)cc3)n2n1 | -1.53
CCn1cc(CN2CCCN(C(=O)CCc3cccs3)CC2)cn1 | -6.99
O=C(c1ccc2cc[nH]c2c1)N1CCC(Nc2cccnn2)CC1 | -5.06
NS(=O)(=O)Cc1ccc(CNc2cncc(-n3cccn3)n2)cc1 | 6.1
Cc1cnn(CC2CCCCN2C(=O)c2c(C)noc2C)c1 (configuration not stated) | -7.26
CC1CCCN(CCNC(=O)c2scnc2Cl)C1 (configuration not stated) | -6.06
COCCN1CCC(CNC(=O)C2(c3cccc(C)c3)CC2)C1 (configuration not stated) | -4.28
CC1CN(Cc2ccc(C#N)cc2F)CCN1Cc1nccn1C (configuration not stated) | -4.66
CC(=O)N(Cc1ncc(C)o1)C1CCN(Cc2nccn2C)C1 (configuration not stated) | 6.57
Cc1cnn(CC2CN(Cc3nnc(C4CC4)n3C)CCO2)c1 (configuration not stated) | -2.72
O=C(N1CCCC(n2cncn2)C1)C1(c2cccc(F)c2)CCCC1 (configuration not stated) | 3.39
Cc1cc(C(=O)N2CCCC(n3cncn3)C2)no1 (configuration not stated) | -9.98
CC(OCC1CC1)C(=O)N1CCCN(Cc2cscn2)CC1 (configuration not stated) | -5.16
COc1c(CNCc2ccc(N(C)C)nc2)c(C)nn1C | -12.3
COc1ncccc1CNCc1c(C)nn(C)c1N(C)C | -7.62
CN(CCc1ccccc1)Cc1nc2c(cnn2C)c(=O)[nH]1 | -3.18
c1ccc(-c2cc(CN3CCCC(Cn4cncn4)C3)on2)cc1 (configuration not stated) | -15.9
Cc1ccc(N2CCCC(NCc3ccc(-n4ccnc4)cc3)C2)nn1 (configuration not stated) | -8.44
Cc1ccn2ncc(C(=O)N3CCCC(n4nc(C)nc4C)C3)c2n1 (configuration not stated) | -13.6
CCC(C)C(=O)NCc1cccc(N2CCCCC2=O)c1 (configuration not stated) | -6.93
Cc1nc(CC(=O)N2CCC(Nc3cccnn3)CC2)cs1 | -9.45
CCc1csc(C2CCCN(C(=O)c3ccc(OC)nn3)C2)n1 (configuration not stated) | -8.8
OCCN1CCN(Cc2coc(-c3ccc(Cl)cc3)n2)CC1 | -13.6

SMILES | cytotoxicity at 10 µM [%]
CN1CCOC(CN(C(=O)Cc2ccccc2F)c2nccs2)C1 (configuration not stated) | -11.7
CCC(CC)C(O)CNC(=O)Nc1cc(C)nn1C (configuration not stated) | -11
Cc1nnc(N2CCO[C@H]3[C@@H](OCc4ccccn4)CC[C@@H]32)s1 | 12.2
CC(=O)N1CCc2cc(C(=O)O)c(-c3ccsc3)nc2CC1 | 13.8
Cn1nc(CN2CCCC2)c2c1CN(CC1CC1)CC2 | -3.27
O=C([C@H]1COC[C@H]2CN(CC3CCCC3)C[C@H]21)N1CCOCC1 | 20.5
Cc1cccc(CN2C[C@H](NS(C)(=O)=O)[C@@H]3OCCC[C@@H]32)n1 | -0.179
Cc1cnc(N2CCC3(CCC(C(=O)NC(C)C)C3)CC2)nc1 (configuration not stated) | -0.603
O=C(N[C@@H]1CN[C@@H]2CCCO[C@@H]21)c1cscn1 | -8.69
O=C(N[C@@H]1CN(Cc2ccoc2)[C@@H]2CCCO[C@@H]21)C1CC1 | 0.0515
CN(C)C(=O)N1CCC2(CCCN(c3ncccn3)C2)C1 (configuration not stated) | 4.82
O=C1N(CC2CC2)CCC12CCN(Cc1ccoc1)CC2 | -0.302
c1csc(CN2CCOCC3(CCN(C4CCOCC4)C3)C2)c1 (configuration not stated) | -0.608
Cn1cc(CN2C[C@@H]3CCCO[C@@H]3[C@H](NC(=O)CC3CC3)C2)cn1 | -0.00726
O=C(O)c1c(NC2CCC2)ncc2c1CCN(C1CCOC1)C2 (configuration not stated) | 11.4
O=C(NCc1ccco1)[C@@]12CCO[C@@H]1CCN(CC1CCOCC1)C2 | 6.06
c1ccc(CN2C[C@@H]3COC[C@]3(COCC3CCOCC3)C2)nc1 | -0.326
N#CC1Sc2nnc(-c3ccccc3F)n2N=C1N (configuration not stated) | -0.634
CC(C)Cn1c(=O)[nH]c2cn(-c3ccc(F)cc3)c(=O)n21 | 8.2
CC(=O)Nc1c(C)noc1C=Cc1ccc(C)c(S(=O)(=O)NC2CC2)c1 | 0.905
